Measurements as given in ChEMBL document CHEMBL1129507, “Betulinic acid derivatives: a new class of human immunodeficiency virus type 1 specific inhibitors with a new mode of action” (J Med Chem, 1996).

Experiments:
[1] = system: CCRF-CEM; experiment: Ability to inhibit the cytopathic effect induced by HIV-1 infection in CEM T-lymphoblastoid tumor cell line; type: functional, cell-based; settings: Homo sapiens
Procedure, shortened: (§1)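 CEM 4 cells in RPMI 1640 with 10% heat-inactivated FCS, penicillin, streptomycin, glutamine and polybrene (2 µg/mL), 37 °C, 5% CO2. Compound dilutions or PBS preincubated with cells for 1 h, then infected with HIV-1 IIIB/LAI (100-200 CCID50) and cultured ≥5 days. Mock-infected parallel cultures for cytotoxicity. Absorbance read at 540 nm; IC50 for 50% protection against cytopathogenicity, mean of ≥2 experiments.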

[2] = system: MT4; experiment: Ability to inhibit the cytopathic effect induced by HIV-1 infection in MT-4 cells; type: functional, cell-based; settings: Homo sapiens
Procedure, shortened: (§2)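 MT-4 cells infected with HIV-1 strain IIIB/LAI. Protection from virus-induced cytopathogenicity measured by the MTT method. IC50 is the concentration giving 50% protection, mean of at least two experiments.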

[3] = system: CCRF-CEM; experiment: Ability to inhibit the cytopathic effect induced by HIV-1 infection in CEM T-lymphoblastoid tumor cell line; NA=not active.; type: functional, cell-based, Homo sapiens; procedure, shortened: as §1
[4] = system: MT4; experiment: Ability to inhibit the cytopathic effect induced by HIV-1 infection in MT-4 cells; NA=not active.; type: functional, cell-based, Homo sapiens; procedure, shortened: as §2

Row | Structure (SMILES) | IC50 [1] [nM] | IC50 [3] | IC50 [2] [nM] | IC50 [4]
1 | C=C(CSCCN(CC)CC)[C@@H]1CC[C@]2(C(=O)NCCCCCCCCCCC(=O)O)CC[C@]3(C)[C@H](CCC4[C@@]5(C)CC[C@H](O)C(C)(C)[C@@H]5CC[C@]43C)[C@@H]12 (stereo partly specified) | 1000 |  | 630 | 
2 | C=C(CSCC(=O)O)[C@@H]1CC[C@]2(C(=O)NCCCCCCCCCCC(=O)O)CC[C@]3(C)[C@H](CCC4[C@@]5(C)CC[C@H](O)C(C)(C)[C@@H]5CC[C@]43C)[C@@H]12 (stereo partly specified) |  | Not Active | 1610 | 
3 | C=C(C)[C@@H]1CC[C@]2(C(=O)N(C)CCCCCCCCCCC(=O)O)CC[C@]3(C)[C@H](CCC4[C@@]5(C)CC[C@H](O)C(C)(C)[C@@H]5CC[C@]43C)[C@@H]12 (stereo partly specified) |  | Not Active |  | Not Active
4 | C=C(C)[C@@H]1CC[C@]2(CNCCCCCCCCCCC(=O)O)CC[C@]3(C)[C@H](CCC4[C@@]5(C)CC[C@H](O)C(C)(C)[C@@H]5CC[C@]43C)[C@@H]12 (stereo partly specified) |  | Not Active |  | 
5 | C=C(C)[C@@H]1CC[C@]2(C(=O)OCCCCCCCCCCC(=O)O)CC[C@]3(C)[C@H](CCC4[C@@]5(C)CC[C@H](O)C(C)(C)[C@@H]5CC[C@]43C)[C@@H]12 (stereo partly specified) |  | Not Active |  | Not Active
6 | C=C(C)[C@@H]1CC[C@]2(NC(=O)NCCCCCCCCCC(=O)O)CC[C@]3(C)[C@H](CCC4[C@@]5(C)CC[C@H](O)C(C)(C)[C@@H]5CC[C@]43C)[C@@H]12 (stereo partly specified) |  | Not Active |  | Not Active
7 | CC1(C)C(O)CC[C@@]2(C)C1CC[C@]1(C)C2CCC2C3[C@H](C(=O)O)CC[C@]3(C(=O)NCCCCCCCCCCC(=O)O)CC[C@]21C (stereo partly specified) | 50000 |  | 9000 | 
8 | C=C(CNC(C)=O)[C@@H]1CC[C@]2(C(=O)NCCCCCCCCCCC(=O)O)CC[C@]3(C)[C@H](CCC4[C@@]5(C)CC[C@H](O)C(C)(C)[C@@H]5CC[C@]43C)[C@@H]12 (stereo partly specified) | 1250 |  | 260 | 
9 | CC(=O)[C@@H]1CC[C@]2(C(=O)NCCCCCCCCCCC(=O)O)CC[C@]3(C)C(CCC4[C@@]5(C)CCC(O)C(C)(C)C5CC[C@]43C)C12 (stereo partly specified) | 12000 |  |  | 
10 | C=C(C)[C@@H]1CC[C@]2(NC(=O)CCCCCCCCCCC(=O)O)CC[C@]3(C)[C@H](CCC4[C@@]5(C)CC[C@H](O)C(C)(C)[C@@H]5CC[C@]43C)[C@@H]12 (stereo partly specified) |  | Not Active |  | Not Active
11 | C=C(CNCC(=O)O)[C@@H]1CC[C@]2(C(=O)NCCCCCCCCCCC(=O)O)CC[C@]3(C)[C@H](CCC4[C@@]5(C)CC[C@H](O)C(C)(C)[C@@H]5CC[C@]43C)[C@@H]12 (stereo partly specified) |  | Not Active |  | 
12 | C=C(CN1CCCC1)[C@@H]1CC[C@]2(C(=O)NCCCCCCCCCCC(=O)O)CC[C@]3(C)[C@H](CCC4[C@@]5(C)CC[C@H](O)C(C)(C)[C@@H]5CC[C@]43C)[C@@H]12 (stereo partly specified) | 1000 |  | 420 | 
13 | C=C(CNCCO)[C@@H]1CC[C@]2(C(=O)NCCCCCCCCCCC(=O)O)CC[C@]3(C)[C@H](CCC4[C@@]5(C)CC[C@H](O)C(C)(C)[C@@H]5CC[C@]43C)[C@@H]12 (stereo partly specified) | 5750 |  | 2000 | 
14 | CC(C)[C@@H]1CC[C@]2(C(=O)NCCCCCCCCCCC(=O)O)CC[C@]3(C)C(CC[C@@H]4[C@@]5(C)CCC(O)C(C)(C)C5CC[C@]43C)C12 (stereo partly specified) | 1500 |  | 580 | 
15 | C=C(CSCCO)[C@@H]1CC[C@]2(C(=O)NCCCCCCCCCCC(=O)O)CC[C@]3(C)[C@H](CCC4[C@@]5(C)CC[C@H](O)C(C)(C)[C@@H]5CC[C@]43C)[C@@H]12 (stereo partly specified) | 290 |  | 270 | 
16 | C=C(CN)[C@@H]1CC[C@]2(C(=O)NCCCCCCCCCCC(=O)O)CC[C@]3(C)[C@H](CCC4[C@@]5(C)CC[C@H](O)C(C)(C)[C@@H]5CC[C@]43C)[C@@H]12 (stereo partly specified) |  | Not Active |  | 
17 | C=C(CO)[C@@H]1CC[C@]2(C(=O)NCCCCCCCCCCC(=O)O)CC[C@]3(C)[C@H](CCC4[C@@]5(C)CC[C@H](O)C(C)(C)[C@@H]5CC[C@]43C)[C@@H]12 (stereo partly specified) | 200 |  | 380 | 
18 | C=C(CSc1ccc(F)cc1)[C@@H]1CC[C@]2(C(=O)NCCCCCCCCCCC(=O)O)CC[C@]3(C)[C@H](CCC4[C@@]5(C)CC[C@H](O)C(C)(C)[C@@H]5CC[C@]43C)[C@@H]12 (stereo partly specified) | 2000 |  | 1370 | 

Continued, in another order:

Row | IC50 [1] [nM] | IC50 [3] | Structure (SMILES) | IC50 [2] [nM] | IC50 [4]
19 |  | Not Active | C=C(C)[C@@H]1CC[C@]2(C(=O)NCCCCCCCCCCC(=O)O)CC[C@]3(C)[C@H](CCC4[C@@]5(C)CC[C@H](OC)C(C)(C)[C@@H]5CC[C@]43C)[C@@H]12 (stereo partly specified) |  | Not Active
20 | 3000 |  | C=C(C)[C@@H]1CC[C@]2(C(=O)NCCCCCCCCCCC(=O)O)CC[C@]3(C)[C@H](CCC4[C@@]5(C)CC[C@@H](O)C(C)(C)[C@@H]5CC[C@]43C)[C@@H]12 (stereo partly specified) | 2520 | 
21 |  | Not Active | C=C(C)[C@@H]1CC[C@]2(C(=O)NCCCCCCCCCCC(=O)O)CC[C@]3(C)C(CCC4[C@@]5(C)CC(O)C(O)C(C)(C)C5CC[C@]43C)C12 (stereo partly specified) |  | 
22 | 1800 |  | C=C(C)[C@@H]1CC[C@]2(C(=O)NCCCCCCCCCCC(=O)O)CC[C@]3(C)C(CC[C@@H]4[C@@]5(C)CC=CC(C)(C)C5CC[C@]43C)C12 (stereo partly specified) | 2600 | 
23 | 3000 |  | C=C(C)[C@@H]1CC[C@]2(C(=O)NCCCCCCCCCCC(=O)O)CC[C@]3(C)C(CC[C@@H]4[C@@]5(C)C=C(O)C(=O)C(C)(C)C5CC[C@]43C)C12 (stereo partly specified) |  | 
24 |  | Not Active | C=C(C)[C@@H]1CC[C@]2(C(=O)NCCCCCCCCCCC(=O)O)CC[C@]3(C)[C@H](CCC4[C@@]5(C)CCCC(C)(C)[C@@H]5CC[C@]43C)[C@@H]12 (stereo partly specified) |  | 
25 |  | Not Active | C=C(C)[C@@H]1CC[C@]2(C(=O)NCCCCCCCCCCC(=O)O)CC[C@]3(C)[C@H](CCC4[C@@]5(C)CC[C@H](N)C(C)(C)[C@@H]5CC[C@]43C)[C@@H]12 (stereo partly specified) |  | 
26 | 230 |  | C=C(C)[C@@H]1CC[C@]2(C(=O)NCCCCCCCCCCC(=O)O)CC[C@]3(C)[C@H](CCC4[C@@]5(C)CC[C@H](O)C(C)(C)[C@@H]5CC[C@]43C)[C@@H]12 (stereo partly specified) | 440 | 
27 | 1200 |  | C=C(C)[C@@H]1CC[C@]2(C(=O)NCCCCCCCCCCC(=O)O)CC[C@]3(C)[C@H](CCC4[C@@]5(C)CCC(=O)C(C)(C)[C@@H]5CC[C@]43C)[C@@H]12 (stereo partly specified) | 330 | 
